TAAR1 antagonist: antagonists of human TAAR1. inhibition, % at 3 µM. CHO RD-HGA16 TAAR1, Fluo-8 calcium fluorescence, antagonist. 360,000 compounds, 1.5% hits. AID 624466. Q96RJ0;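 active means inhibition above a per-plate cutoff, the mean inhibition of test compounds on that plate plus 3 SD, cut at about 49% in these data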;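 further: 0% = DMSO plus EC80 beta-PEA response and 100% = DMSO alone without agonist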
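Test system: CHO RD-HGA16 cells bearing hTAAR1 | Reagent: β-PEA, EC80 | Compound dosing: 3 µM, single point | Schedule: Dye loading 75 min at 37 °C, then 30 min room temperature | Signal: Calcium fluorescence with Fluo-8 | Evaluation: Percent inhibition of PEA-evoked calcium signal, max/basal emission ratio | Control set: DMSO-only wells and EC80 β-PEA-stimulated wells | Repeats: Singlicate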
CHO parental Ca: counter-screen: ATP calcium response change in parental CHO cells | parental CHO-K1, ATP-induced calcium, Fluo-8 fluorescence | inhibition, % at 5.6 µM | 330,000 compounds, 0.63% hits | AID 463079;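 active means inhibition above that plate's mean sample inhibition plus 3 SD, cut at about 26% in these data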;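 further: 0% = ATP-challenged DMSO wells and 100% = DMSO wells without ATP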
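test system = CHO parental line | reagent = ATP stimulus | measured by = intracellular calcium via Fluo-8 no-wash fluorescent dye | control set = ATP and no-ATP DMSO wells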
TAAR1 agonist: human TAAR1 agonism. CHO RD-HGA16 TAAR1, Fluo-8 calcium fluorescence; vehicle wells 0%, saturating PEA agonist 100%. activation, % at 3 µM. 360,000 compounds, 0.99% hits;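 active means activation above the mean activation of all test compounds in the run plus 3 SD, cut at about 38% in these data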
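Signal – calcium-sensitive Fluo-8 signal, excitation 470-495, emission 515-575 nm · System – RD-HGA16 (CHO) cells co-expressing Gα16 and hTAAR1 · Incubation – 17-24 h seeding, 75 min 37 °C dye, 30 min RT · Compound dosing – 3 µM single concentration · Repeats – no replicates (n 1)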
OX1R antag-1: blocks the human orexin 1 receptor. OX1R-expressing cells, FRET antagonist read-out. inhibition, % at 6.6 µM. 330,000 compounds, 1.8% hits. AID 485270; in the data active means inhibition mostly above about 38%, no sharp cut-off; inactive means mostly below about 40%;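 further: 0% = agonist challenge alone and 100% = reference antagonist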
OX1R antag-2: blocks the human orexin 1 receptor; AID 434989; CHO/OX1R cells, Fluo-8 calcium fluorescence, orexin A; O43613; inhibition, % at 5 µM; 330,000 compounds, 0.43% hits;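 active means inhibition above its plate's threshold, mean inhibition of all tested compounds on the plate plus 3 SD, cut at about 37% in these data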;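 further: 0% = orexin A challenge wells and 100% = SB-334867-A antagonist wells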
NTR1 ag: agonists of human neurotensin receptor NTR1; P30989; NTR1-U2OS beta-arrestin-GFP spot imaging, agonist mode; activation, % at 20 µM; 330,000 compounds, 0.17% hits; AID 493036;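 active means activation at or above 40% of the spot to cytoplasm intensity ratio, with at least 20 cells analyzed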;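 further: 0% = DMSO without peptide and 100% = 100 nM NTR1 peptide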
Target sequence (P30989 whole entry, looked up): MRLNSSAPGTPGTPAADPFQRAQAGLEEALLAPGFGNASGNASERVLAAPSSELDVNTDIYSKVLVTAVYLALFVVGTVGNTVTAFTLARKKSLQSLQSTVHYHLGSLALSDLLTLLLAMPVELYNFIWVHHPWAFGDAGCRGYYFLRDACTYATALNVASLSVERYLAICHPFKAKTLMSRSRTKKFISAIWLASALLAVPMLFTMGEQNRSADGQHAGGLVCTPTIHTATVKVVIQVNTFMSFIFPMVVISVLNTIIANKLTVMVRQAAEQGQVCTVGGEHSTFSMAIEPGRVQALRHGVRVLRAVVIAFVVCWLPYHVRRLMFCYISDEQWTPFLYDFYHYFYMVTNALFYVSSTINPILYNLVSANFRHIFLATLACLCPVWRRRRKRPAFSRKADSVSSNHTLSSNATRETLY
TAAR1 ag confirm: confirmation of human TAAR1 agonists; shares compounds with TAAR1 agonist; CHO RD-HGA16 TAAR1, Fluo-8 calcium fluorescence; scaled: DMSO 0%, maximal phenethylamine 100%; activation, % at 3 µM; 2,400 compounds, 82% hits; AID 651783;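 active means activation above a cutoff set at the run's mean compound activation plus 3 SD, cut at about 39% in these data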
Ga16 ag counter: nonselective agonism, TAAR1 counter-screen; shares compounds with TAAR1 agonist; CHO-Ga16 parental, Fluo-8 calcium fluorescence; normalized to maximal ATP response, DMSO zero; activation, % at 3 µM; 2,400 compounds, 50% hits;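 active means activation above the run cutoff, the mean activation over all tested wells plus 3 SD, cut at about 12% in these data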;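 further: 0% = DMSO wells and 100% = maximal ATP response on the peak over basal ratio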
TAAR1 desens: counter-screen for human TAAR1 agonists: agonists that desensitize TAAR1; shares compounds with TAAR1 agonist; CHO RD-HGA16 hTAAR1, Fluo-8 calcium, beta-PEA response inhibition; inhibition, % at 3 µM; 2,400 compounds, 46% hits;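 active means inhibition above the run cutoff, the mean inhibition of all test compounds plus 3 SD, cut at about 49% in these data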;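 further: beta-PEA stimulus applied at its EC80; loss of beta-PEA calcium signal after compound pretreatment read as receptor desensitization; 0% = DMSO with beta-PEA at EC80 and 100% = DMSO alone without agonist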
Ga16 nonsel ant: nonselective Ga16 antagonism, counter-screen | shares compounds with TAAR1 agonist | CHO-Ga16 ATP-induced calcium, Fluo-8 fluorescence | inhibition, % at 3 µM | 2,400 compounds, 39% hits | AID 651952;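 active means inhibition above the plate's mean compound inhibition plus 3 SD, computed per plate, cut at about 22% in these data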;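 further: 0% = EC80 ATP with DMSO and 100% = DMSO wells without ATP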
Starred values were filed as active, the others as inactive; / = no result shown. Most compounds without a hit are left out; they make up all but 4% or so of the library.

SMILES	TAAR1 antagonist	CHO parental Ca	TAAR1 agonist	OX1R antag-1	OX1R antag-2	NTR1 ag	TAAR1 ag confirm	Ga16 ag counter	TAAR1 desens	Ga16 nonsel ant
Cc1[nH]c2ccc(C(=O)OCC(=O)Nc3cccc(S(N)(=O)=O)c3)cc2c1C	23.9	2.0	8.8	11.0	12.8	-0.5	/	/	/	/
CC(=O)c1cccc(OCC(O)CNCCc2ccc(Cl)cc2)c1 (stereo unspecified)	/	-17.2	/	-1.4	-6.5	0.3	/	6.5	/	-1.0
CCn1c(SCC(=O)Nc2cccc(C)n2)nc2c1c(=O)n(C)c(=O)n2C	17.3	-13.0	4.3	2.4	-6.2	-0.1	/	/	/	/
O=C(N[C@H](Cc1ccccc1)C(=O)NCc1ccccn1)[C@H]1O[C@@H](n2ccc(=O)[nH]c2=O)[C@H](O)[C@@H]1O	-9.2	/	1.2	/	/	/	/	/	/	/
Cc1ccc(C(=O)NC(=S)NNC(=O)c2ccccc2O)cc1	31.9	-10.5	114.1*	-1.6	3.6	5.3	127.4*	96.7*	77.0*	44.7*
CCc1ccccc1NC(=O)CSc1ncn[nH]1	-4.5	-4.8	1.6	1.2	0.6	1.2	/	/	/	/
NC(c1ccccc1)c1csc(NC(=O)Nc2cccc(Cl)c2)n1 (stereo unspecified)	28.6	/	64.4*	/	/	/	74.2*	21.9*	57.4*	35.8*
O=C(Nc1ccccc1)Nc1ccno1	5.4	-22.7	48.3*	-3.3	3.0	2.0	86.7*	2.9	67.2*	13.5
O=C(Cc1ccccc1)NCC(=O)N1CCc2ccccc2C1	-7.2	-11.2	-1.3	0.4	-8.6	0.0	/	/	/	/
CCCCCCCCN1C(=O)[C@@H](CC(=O)NCC23CC4CC(CC(C4)C2)C3)C[C@@]2(C(=O)OC)C1=C[C@H](C1CCCC1)O[C@@H]2C	-14.1	/	1.5	/	/	/	/	/	/	/
CCOC(=O)[C@]12CCCC=C1N(Cc1ccc3c(c1)OCO3)C(=O)[C@H](CC(=O)NCCc1ccccc1OC)C2	27.9	/	74.5*	/	/	/	75.2*	-1.8	69.4*	10.2
CCN1C(=O)c2ccc(C(=O)O)cc2C1=O	4.1	2.9	6.1	22.6	-6.2	-0.6	/	/	/	/
CN(C)CCCN(C(=O)c1ccc(S(=O)(=O)N(C)C2CCCCC2)cc1)c1nc2ccc(Br)cc2s1	27.8	4.1	32.0	12.5	-5.2	14.9	/	/	/	/
CCOC(=O)C1=NN(C(=O)c2ccc(C)cc2)C(O)(c2ccc(Cl)cc2)C1 (stereo unspecified)	72.8*	-11.7	115.7*	14.7	-9.1	1.0	69.4*	78.7*	31.9	41.5*
Cc1ccc(CNC(=O)Cn2cnc3cc([N+](=O)[O-])ccc3c2=O)cc1	-4.1	-19.6	20.8	30.4	-11.3	1.6	/	/	/	/
Cc1ccc(NC(=O)CSCc2cc(=O)n3ccsc3n2)c(C)c1	-1.8	-8.8	5.6	10.2	-12.2	0.0	/	/	/	/
NC(c1ccccc1)c1csc(NC(=O)NCCc2ccccc2)n1 (stereo unspecified)	11.2	/	62.4*	/	/	/	28.1	4.6	15.6	15.3
CC(CCc1ccccc1)NC(=O)C(=O)NCCc1ccccc1 (stereo unspecified)	8.1	-13.1	49.1*	23.4	-13.9	13.5	87.6*	21.0*	36.1	17.1
N/C(=N\c1nc(CSc2nnnn2-c2ccccc2)cc(=O)[nH]1)Nc1ccccc1	28.2	-13.4	16.0	0.0	-7.2	0.5	/	/	/	/
CC(C)[C@@H]1NC(=O)[C@@H]2CSCCS(=O)(=O)N2C1=O	-6.7	/	3.0	/	/	/	/	/	/	/
